In ChEMBL document CHEMBL5661979, “Pharmacological inhibition of BMK1 suppresses tumor growth through promyelocytic leukemia protein” (Cancer Cell, 2010):
Active and inactive are the calls of the source. No cut-off for these calls is given here.

Experiments:
[1] = Inhibition of NEK6/7 in human HeLa cells lysate at 50 uM pre incubated for 15 mins followed by ATP acyl phosphate probe addition and measured after 10 mins by LC-MS/MS analysis relative to control; details: 25 min, condition cancer
[2] = molecular target: Serine/threonine-protein kinase PLK4 (Homo sapiens) (UniProt O00444); assay: Inhibition of recombinant Flag-tagged PLK4 (unknown origin) expressed in HEK293 cells at 0.08 to 10 uM in presence of 32P-gamma-ATP; format: cell-based; details: dose 0.08-10 µM
Activated CDC42 kinase 1 = Activated CDC42 kinase 1 (Homo sapiens, UniProt Q07912); assay: Inhibition of ACK1 in human HeLa cells lysate at 50 uM pre incubated for 15 mins followed by ADP acyl phosphate probe addition and measured after 10 mins by LC-MS/MS analysis relative to control; format: subcellular; details: time 25.0 min
How it was run: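 HeLa cell lysates (5 mg/mL total protein) were preincubated with inhibitor at 0, 0.8, 2, 10 or 50 μM for 15 min. ATP or ADP acylphosphate probe was then added (5 μM final) for 10 min, and reactions were stopped with urea. Up to four fragment ions per kinase probe-peptide were quantified by targeted MS. % inhibition was taken relative to untreated lysate. Run in duplicate.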

[3] = Toxicity in C57Bl/6 mouse assessed as effect on injection site at 50 mg/kg, ip for 14 days; format: organism-based; details: in vivo, 336 h, time 14 day
[4] = molecular target: Mitogen-activated protein kinase kinase kinase 8 (Homo sapiens, UniProt P41279); assay: Inhibition of COT in human HeLa cells lysate pre incubated for 15 mins followed by ADP acyl phosphate probe addition and measured after 10 mins by LC-MS/MS analysis; format: subcellular
[5] = Inhibition of CDK5/PRKX/PRKY in human HeLa cells lysate at 10 uM pre incubated for 15 mins followed by ADP acyl phosphate probe addition and measured after 10 mins by LC-MS/MS analysis relative to control; details: 25 min, condition cancer
How it was run: (§1)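 KiNativ profiling in HeLa lysate (5 mg/mL total protein). Lysate incubated 15 min with inhibitor at 50, 10, 2, 0.8 or 0 μM. ATP or ADP acylphosphate probe then added (5 μM final) and reacted 10 min. Reaction stopped with urea and analysed by targeted MS, using up to four fragment ions per kinase peptide-probe conjugate. % inhibition taken against untreated lysate. Run in duplicate.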

[6] = molecular target: Serine/threonine-protein kinase Chk2 (Homo sapiens, UniProt O96017); assay: Inhibition of CHK2 in human HeLa cells lysate at 10 uM pre incubated for 15 mins followed by ADP acyl phosphate probe addition and measured after 10 mins by LC-MS/MS analysis relative to control; format: subcellular; details: time 25.0 min
[7] = molecular target: Mitogen-activated protein kinase 14 (Homo sapiens, UniProt Q16539); assay: Inhibition of p38a in human HeLa cells lysate at 10 uM pre incubated for 15 mins followed by ATP acyl phosphate probe addition and measured after 10 mins by LC-MS/MS analysis relative to control; format: subcellular; details: time 25.0 min
[8] = molecular target: T1, Serine/threonine-protein kinase Sgk3 (Homo sapiens, UniProt Q96BR1); assay: Inhibition of SGK3 K2 site in human HeLa cells lysate pre incubated for 15 mins followed by ATP acyl phosphate probe addition and measured after 10 mins by LC-MS/MS analysis; format: subcellular
T1 sequence (Q96BR1 whole entry): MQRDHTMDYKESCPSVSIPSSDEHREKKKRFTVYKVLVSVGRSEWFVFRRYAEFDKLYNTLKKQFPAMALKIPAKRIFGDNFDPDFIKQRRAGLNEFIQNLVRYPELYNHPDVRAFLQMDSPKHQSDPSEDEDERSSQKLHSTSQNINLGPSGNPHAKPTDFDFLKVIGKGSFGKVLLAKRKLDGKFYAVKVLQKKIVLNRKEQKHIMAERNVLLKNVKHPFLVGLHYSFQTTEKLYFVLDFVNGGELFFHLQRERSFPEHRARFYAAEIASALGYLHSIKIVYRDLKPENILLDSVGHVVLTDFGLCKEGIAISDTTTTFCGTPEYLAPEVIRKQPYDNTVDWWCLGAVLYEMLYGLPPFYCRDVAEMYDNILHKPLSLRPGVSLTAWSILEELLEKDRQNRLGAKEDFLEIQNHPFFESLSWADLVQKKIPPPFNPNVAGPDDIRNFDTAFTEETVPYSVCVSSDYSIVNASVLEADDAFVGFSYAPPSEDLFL

[9] = molecular target: T2, Serine/threonine-protein kinase 3 (Homo sapiens) (UniProt Q13188); assay: Inhibition of MST2 in human HeLa cells lysate at 50 uM pre incubated for 15 mins followed by ADP acyl phosphate probe addition and measured after 10 mins by LC-MS/MS analysis relative to control; format: subcellular; details: time 25.0 min
T2 sequence (whole entry): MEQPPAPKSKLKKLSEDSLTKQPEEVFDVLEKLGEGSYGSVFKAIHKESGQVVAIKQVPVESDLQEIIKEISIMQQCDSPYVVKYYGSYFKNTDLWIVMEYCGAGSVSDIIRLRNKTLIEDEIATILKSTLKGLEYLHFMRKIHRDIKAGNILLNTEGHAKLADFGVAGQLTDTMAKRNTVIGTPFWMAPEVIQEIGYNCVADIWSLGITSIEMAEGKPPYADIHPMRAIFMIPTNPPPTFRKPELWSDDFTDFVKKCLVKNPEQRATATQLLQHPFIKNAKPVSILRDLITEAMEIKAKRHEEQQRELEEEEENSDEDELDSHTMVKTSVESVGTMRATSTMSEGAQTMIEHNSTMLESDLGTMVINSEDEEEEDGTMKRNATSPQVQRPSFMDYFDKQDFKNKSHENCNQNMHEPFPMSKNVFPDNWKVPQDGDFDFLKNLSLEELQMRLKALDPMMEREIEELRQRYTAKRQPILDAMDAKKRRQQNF

[10] = molecular target: Cyclin-dependent kinase 9 (Homo sapiens, UniProt P50750); assay: Inhibition of CDK9 in human HeLa cells lysate pre incubated for 15 mins followed by ATP acyl phosphate probe addition and measured after 10 mins by LC-MS/MS analysis; format: subcellular; how it was run: as §1
[11] = Inhibition of MST4/YSK1 in human HeLa cells lysate pre incubated for 15 mins followed by ADP acyl phosphate probe addition and measured after 10 mins by LC-MS/MS analysis; format: subcellular
HeLa = assay: Antitumor activity against human HeLa cells xenografted in NOD/SCID mouse assessed as reduction tumor growth at 50 mg/kg, ip administered on day 7 post implantation measured after 28 days; format: functional, organism-based; details: time 21.0 day
How it was run: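 HeLa cells (5×10^5, in DMEM) were injected s.c. into the right flank of 6-week-old Nod/Scid mice on day 0. Dosing was 50 mg/kg i.p. twice daily, starting on day 1, 7 or 14 and continuing to day 28; controls received carrier. 6 mice per treated group. Tumors were measured every 2–3 days.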

[12] = molecular target: Serine/threonine-protein kinase DCLK2 (Homo sapiens) (UniProt Q8N568); assay: Inhibition of DCAMKL2 (unknown origin) assessed as remaining activity at 10 uM by ATP-competition binding assay relative to control
[13] = molecular target: Mixed lineage kinase domain-like protein (Homo sapiens, UniProt Q8NB16); assay: Inhibition of MLKL in human HeLa cells lysate pre incubated for 15 mins followed by ATP acyl phosphate probe addition and measured after 10 mins by LC-MS/MS analysis; format: subcellular
[14] = molecular target: Dual specificity protein kinase TTK (Homo sapiens) (UniProt P33981); assay: Inhibition of TTK (unknown origin) assessed as remaining activity at 10 uM by ATP-competition binding assay relative to control

Sequence of Serine/threonine-protein kinase PLK4 (Homo sapiens) (O00444 whole entry): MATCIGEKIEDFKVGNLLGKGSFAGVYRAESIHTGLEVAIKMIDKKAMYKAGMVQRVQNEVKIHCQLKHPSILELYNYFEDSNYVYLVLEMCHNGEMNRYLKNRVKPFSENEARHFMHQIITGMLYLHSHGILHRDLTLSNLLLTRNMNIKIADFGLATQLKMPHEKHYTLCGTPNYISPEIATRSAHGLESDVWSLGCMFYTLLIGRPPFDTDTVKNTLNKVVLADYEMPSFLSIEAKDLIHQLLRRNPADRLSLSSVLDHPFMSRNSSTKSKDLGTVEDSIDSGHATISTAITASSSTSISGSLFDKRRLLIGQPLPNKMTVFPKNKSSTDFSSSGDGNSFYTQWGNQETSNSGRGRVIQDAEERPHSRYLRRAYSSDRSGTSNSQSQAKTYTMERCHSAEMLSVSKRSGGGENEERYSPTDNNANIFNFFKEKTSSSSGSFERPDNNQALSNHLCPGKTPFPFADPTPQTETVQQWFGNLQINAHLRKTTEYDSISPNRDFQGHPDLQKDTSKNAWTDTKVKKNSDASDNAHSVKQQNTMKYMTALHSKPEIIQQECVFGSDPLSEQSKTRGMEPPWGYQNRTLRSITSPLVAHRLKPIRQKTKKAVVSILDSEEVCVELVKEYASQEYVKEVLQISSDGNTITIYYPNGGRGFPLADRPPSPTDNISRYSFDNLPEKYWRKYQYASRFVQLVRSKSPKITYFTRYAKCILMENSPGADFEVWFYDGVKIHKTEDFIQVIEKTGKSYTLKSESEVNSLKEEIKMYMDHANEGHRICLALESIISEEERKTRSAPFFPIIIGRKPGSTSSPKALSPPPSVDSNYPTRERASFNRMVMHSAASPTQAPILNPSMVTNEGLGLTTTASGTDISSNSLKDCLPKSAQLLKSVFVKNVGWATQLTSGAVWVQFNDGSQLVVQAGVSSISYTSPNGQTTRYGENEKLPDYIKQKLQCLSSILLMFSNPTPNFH
Sequence of Mitogen-activated protein kinase kinase kinase 8 (P41279 whole entry): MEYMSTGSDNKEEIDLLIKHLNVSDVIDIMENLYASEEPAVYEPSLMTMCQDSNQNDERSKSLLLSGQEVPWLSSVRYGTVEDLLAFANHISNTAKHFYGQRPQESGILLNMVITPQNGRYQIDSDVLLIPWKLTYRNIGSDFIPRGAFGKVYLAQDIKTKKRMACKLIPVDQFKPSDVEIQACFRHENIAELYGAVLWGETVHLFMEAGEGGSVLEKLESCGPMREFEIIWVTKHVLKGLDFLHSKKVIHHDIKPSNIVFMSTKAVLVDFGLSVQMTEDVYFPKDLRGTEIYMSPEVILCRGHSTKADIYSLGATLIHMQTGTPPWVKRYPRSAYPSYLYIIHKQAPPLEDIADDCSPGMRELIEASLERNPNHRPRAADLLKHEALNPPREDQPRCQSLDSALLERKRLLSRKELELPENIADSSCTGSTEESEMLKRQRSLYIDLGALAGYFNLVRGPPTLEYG
Sequence of Mixed lineage kinase domain-like protein (Q8NB16 whole entry, the tested form may be a part): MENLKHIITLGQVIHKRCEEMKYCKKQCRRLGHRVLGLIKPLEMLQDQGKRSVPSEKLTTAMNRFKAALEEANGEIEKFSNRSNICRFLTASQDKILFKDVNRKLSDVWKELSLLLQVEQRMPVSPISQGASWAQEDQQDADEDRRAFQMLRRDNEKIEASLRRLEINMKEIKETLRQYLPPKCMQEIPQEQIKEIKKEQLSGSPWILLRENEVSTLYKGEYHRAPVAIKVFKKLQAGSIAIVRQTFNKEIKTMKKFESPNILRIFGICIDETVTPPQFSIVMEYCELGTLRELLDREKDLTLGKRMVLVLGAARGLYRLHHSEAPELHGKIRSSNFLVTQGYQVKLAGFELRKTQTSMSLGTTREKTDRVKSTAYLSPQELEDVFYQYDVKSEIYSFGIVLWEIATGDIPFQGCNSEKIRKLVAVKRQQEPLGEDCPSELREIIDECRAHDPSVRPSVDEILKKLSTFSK
Sequence of Cyclin-dependent kinase 9 (P50750 whole entry): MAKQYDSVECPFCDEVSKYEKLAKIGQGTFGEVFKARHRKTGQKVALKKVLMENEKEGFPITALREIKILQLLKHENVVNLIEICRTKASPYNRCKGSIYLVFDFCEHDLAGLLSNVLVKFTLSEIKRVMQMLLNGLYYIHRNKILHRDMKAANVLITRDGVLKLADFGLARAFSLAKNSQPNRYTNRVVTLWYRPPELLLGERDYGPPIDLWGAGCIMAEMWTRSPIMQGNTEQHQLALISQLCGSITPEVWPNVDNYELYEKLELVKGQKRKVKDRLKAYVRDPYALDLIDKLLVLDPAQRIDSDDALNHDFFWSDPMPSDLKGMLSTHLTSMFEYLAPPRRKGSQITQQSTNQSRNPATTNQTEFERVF
Sequence of Mitogen-activated protein kinase 14 (Q16539 whole entry): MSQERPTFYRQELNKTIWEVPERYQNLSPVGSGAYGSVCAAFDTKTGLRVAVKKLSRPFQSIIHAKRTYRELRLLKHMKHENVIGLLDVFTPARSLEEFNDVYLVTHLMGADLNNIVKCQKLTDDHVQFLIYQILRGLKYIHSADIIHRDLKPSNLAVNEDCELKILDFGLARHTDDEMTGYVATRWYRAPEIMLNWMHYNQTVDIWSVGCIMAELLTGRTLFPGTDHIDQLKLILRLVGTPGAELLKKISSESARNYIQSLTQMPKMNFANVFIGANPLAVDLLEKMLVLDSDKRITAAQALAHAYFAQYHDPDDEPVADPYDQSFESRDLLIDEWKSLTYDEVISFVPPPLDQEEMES
Sequence of Serine/threonine-protein kinase DCLK2 (Homo sapiens) (Q8N568 whole entry, the tested form may be a part): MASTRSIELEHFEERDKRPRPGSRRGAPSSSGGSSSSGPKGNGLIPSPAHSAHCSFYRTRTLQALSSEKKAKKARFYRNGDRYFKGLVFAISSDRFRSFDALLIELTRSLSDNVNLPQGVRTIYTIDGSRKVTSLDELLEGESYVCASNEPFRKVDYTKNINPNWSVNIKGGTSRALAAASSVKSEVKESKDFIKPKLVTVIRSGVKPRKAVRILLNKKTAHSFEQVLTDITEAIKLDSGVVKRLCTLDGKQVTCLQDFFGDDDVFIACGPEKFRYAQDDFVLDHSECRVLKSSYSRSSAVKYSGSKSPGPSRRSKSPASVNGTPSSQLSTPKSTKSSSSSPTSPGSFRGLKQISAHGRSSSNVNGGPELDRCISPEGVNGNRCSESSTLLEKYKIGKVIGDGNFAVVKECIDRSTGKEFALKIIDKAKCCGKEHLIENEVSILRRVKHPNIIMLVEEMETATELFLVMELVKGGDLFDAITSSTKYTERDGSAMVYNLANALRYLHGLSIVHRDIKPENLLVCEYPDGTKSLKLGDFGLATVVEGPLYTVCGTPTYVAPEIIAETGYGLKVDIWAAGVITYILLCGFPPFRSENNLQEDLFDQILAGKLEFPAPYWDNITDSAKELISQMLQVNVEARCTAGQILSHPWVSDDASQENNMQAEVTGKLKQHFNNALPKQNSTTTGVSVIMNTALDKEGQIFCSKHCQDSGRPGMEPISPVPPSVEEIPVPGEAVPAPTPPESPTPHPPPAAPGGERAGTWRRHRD
Sequence of Activated CDC42 kinase 1 (Q07912 whole entry, looked up, the tested form may be a part): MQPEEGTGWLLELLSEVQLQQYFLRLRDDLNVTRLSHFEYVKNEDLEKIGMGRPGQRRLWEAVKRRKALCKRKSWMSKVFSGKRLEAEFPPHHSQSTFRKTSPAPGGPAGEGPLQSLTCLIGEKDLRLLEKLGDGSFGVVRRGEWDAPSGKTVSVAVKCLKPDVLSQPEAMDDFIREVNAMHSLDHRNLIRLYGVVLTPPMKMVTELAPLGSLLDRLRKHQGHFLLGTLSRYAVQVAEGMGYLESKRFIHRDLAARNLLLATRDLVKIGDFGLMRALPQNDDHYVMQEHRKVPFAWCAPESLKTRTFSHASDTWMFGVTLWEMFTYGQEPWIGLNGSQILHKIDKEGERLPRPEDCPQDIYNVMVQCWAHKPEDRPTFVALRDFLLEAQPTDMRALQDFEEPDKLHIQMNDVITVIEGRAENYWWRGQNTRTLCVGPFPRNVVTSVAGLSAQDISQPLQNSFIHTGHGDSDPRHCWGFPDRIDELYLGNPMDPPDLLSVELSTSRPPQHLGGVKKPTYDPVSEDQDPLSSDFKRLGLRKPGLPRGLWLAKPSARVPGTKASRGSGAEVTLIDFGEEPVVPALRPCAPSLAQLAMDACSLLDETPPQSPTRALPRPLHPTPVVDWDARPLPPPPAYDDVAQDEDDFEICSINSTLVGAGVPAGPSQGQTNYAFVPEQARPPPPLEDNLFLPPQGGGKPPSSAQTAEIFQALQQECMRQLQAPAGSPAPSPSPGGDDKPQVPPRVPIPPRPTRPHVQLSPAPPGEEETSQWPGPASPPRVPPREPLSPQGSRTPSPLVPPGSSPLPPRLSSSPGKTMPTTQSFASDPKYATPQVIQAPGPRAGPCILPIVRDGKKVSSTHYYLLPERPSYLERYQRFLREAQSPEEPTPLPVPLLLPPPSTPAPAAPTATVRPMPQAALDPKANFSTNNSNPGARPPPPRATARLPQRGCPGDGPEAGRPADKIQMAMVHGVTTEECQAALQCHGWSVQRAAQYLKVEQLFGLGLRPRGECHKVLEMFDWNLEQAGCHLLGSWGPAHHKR
Sequence of Serine/threonine-protein kinase Chk2 (O96017 whole entry): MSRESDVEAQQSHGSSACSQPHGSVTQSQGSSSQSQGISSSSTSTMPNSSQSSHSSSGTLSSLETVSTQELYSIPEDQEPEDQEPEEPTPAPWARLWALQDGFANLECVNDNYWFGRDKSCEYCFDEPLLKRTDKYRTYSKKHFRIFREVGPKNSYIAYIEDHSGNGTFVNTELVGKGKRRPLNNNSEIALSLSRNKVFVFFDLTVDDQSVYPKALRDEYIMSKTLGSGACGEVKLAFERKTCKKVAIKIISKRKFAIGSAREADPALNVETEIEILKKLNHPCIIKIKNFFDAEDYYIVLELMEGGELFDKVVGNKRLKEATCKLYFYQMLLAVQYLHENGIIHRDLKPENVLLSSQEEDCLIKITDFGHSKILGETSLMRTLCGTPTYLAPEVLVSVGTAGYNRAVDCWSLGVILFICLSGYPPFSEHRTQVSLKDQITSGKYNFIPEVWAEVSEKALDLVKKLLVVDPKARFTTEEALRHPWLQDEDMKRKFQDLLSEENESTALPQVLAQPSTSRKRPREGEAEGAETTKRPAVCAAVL

With `CCOc1cc(N2CCC(O)CC2)ccc1Nc1ncc2c(n1)N(C)c1ccccc1C(=O)N2C` the inhibition at 50 µM [1] was -11.1%, the inhibition [2] was “Active” and the inhibition (Activated CDC42 kinase 1) was 71.5%. For the same compound, the Activity [3] was “Non-Toxic”, the IC50 [4] was greater than 50 µM and the inhibition at 10 µM [5] was -0.1%. It also gave an inhibition [6] of 1.1%, an inhibition [7] of -4% and an IC50 [8] greater than 50 µM. It also gave an inhibition [9] of 7.2%, an IC50 [10] greater than 50 µM and an IC50 [11] greater than 50 µM. For the same compound, the Activity (HeLa) was “Active”, the Activity [12] was 0.65% and the IC50 [13] was greater than 50 µM. It also gave an Activity [14] of 19%.
